# Bioassay records from PubChem.
# NPY Y2 blocker: blocks the human neuropeptide Y Y2 receptor; NPY-Y2 expressing cells, antagonist mode; inhibition, % at 2.7 µM; AID 793; hit rate 0.99% among 140,000; P49146; in the data active = inhibition above about 17%
# Target sequence (P49146 whole entry, looked up): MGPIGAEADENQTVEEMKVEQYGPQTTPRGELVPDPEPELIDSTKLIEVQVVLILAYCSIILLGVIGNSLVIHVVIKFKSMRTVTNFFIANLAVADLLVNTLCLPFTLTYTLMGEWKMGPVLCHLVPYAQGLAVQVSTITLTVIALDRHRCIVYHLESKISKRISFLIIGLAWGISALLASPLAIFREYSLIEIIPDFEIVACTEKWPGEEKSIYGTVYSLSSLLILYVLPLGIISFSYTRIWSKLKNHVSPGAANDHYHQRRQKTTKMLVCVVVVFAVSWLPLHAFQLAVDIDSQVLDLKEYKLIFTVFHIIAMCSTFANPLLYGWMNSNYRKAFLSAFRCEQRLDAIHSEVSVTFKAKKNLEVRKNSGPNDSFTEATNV
# NPY2 pot ag: potentiates or activates human NPY-Y2 receptor; P49146; cells expressing NPY-Y2, potentiator/agonist read-out; activation, % at 3.6 µM; hit rate 0.45% among 220,000; AID 1359; in the data active = activation above about 27%;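 also: cells stimulated with NPY near EC25 plus isoproterenol at EC100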
# NPY1 pot ag: human NPY-Y1 potentiation or agonism, primary screen. hit rate 0.37% among 220,000. P25929. activation, % at 3.6 µM. NPY-Y1 expressing cells, potentiator/agonist activation; in the data active = activation above about 33%, passing the limit was not always enough;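 also: cells stimulated with NPY at EC10 then isoproterenol at EC100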
# NPY Y1 blocker: blocks the human neuropeptide Y Y1 receptor; inhibition, % at 3.6 µM; HEK293-CNG Y1 cells, membrane potential fluorescence; NPY at EC95, then isoproterenol; hit rate 1% among 200,000; P25929;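 active = inhibition above the campaign mean inhibition of all tested compounds plus 3 SD, cut at about 20% in these data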
#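 material = HEK293 cells with Y1 receptor plus CNG channel | also added = NPY 25 nM then isoproterenol 1 µM plus Ro 20-1724 25 µM | schedule = dye 3 h, compound 60 min room temperature, stimulation 45 min | measured by = membrane potential fluorescence | benchmarks = high control isoproterenol alone, low control NPY with isoproterenol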
# NPY1 antag ctr: human NPY-Y1 antagonism in NPY-Y2 counter-screen. shares compounds with NPY Y2 blocker. cell-based NPY-Y1 antagonism counterscreen. inhibition, % at 3.6 µM. hit rate 19% among 710. AID 1256; in the data active = inhibition above about 20%;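 also: cells challenged with NPY then isoproterenol with cAMP sensed through a CNG channel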
# NPY2 antag conf: confirmation of human neuropeptide Y receptor Y2 antagonists | shares compounds with NPY Y2 blocker | HEK293 NPY-Y2 CNG channel, membrane potential fluorescence | inhibition, % at 2.8 µM | hit rate 32% among 710;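 active = mean inhibition of triplicate wells above the hit cutoff set in the primary screen, cut at about 17% in these data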
# Hits are given with their value; . = inactive; / = not tested or not shown. Shown are actives, neighbours in structure and some others; about 1.8% of the full set was active somewhere.
SMILES,NPY Y2 blocker,NPY2 pot ag,NPY1 pot ag,NPY Y1 blocker,NPY1 antag ctr,NPY2 antag conf
COc1ccc(OCC(O)Cn2c(=N)n(CCN3CCOCC3)c3ccccc32)cc1 (centres undefined),.,.,.,.,/,/
Cn1c(=O)c2c(nc(CN3CCc4ccccc4C3)n2CCCO)n(C)c1=O,/,.,.,.,/,/
O=C1/C(=C/c2cccs2)Cc2ccccc21,.,.,.,.,/,/
CN(CCO)c1cc(N2CCCCC2)c2nonc2c1[N+](=O)[O-],/,.,.,.,/,/
O=C(O)[C@H](Cc1ccccc1)NC(=O)N1CCN(c2ccc(F)cc2)CC1,/,.,.,/,/,/
Cc1ccc(-c2nc(=S)c3c(n2CC2CCCO2)CC(C)(C)OC3)cc1 (centres undefined),.,.,.,.,/,/
O=C(Cc1n[nH]c(=O)c2ccccc12)OCC(=O)c1ccc2c(c1)OCCO2,.,.,.,.,/,/
Cc1cc(-c2onc(C)c2C(=O)Nc2ccc(C(F)(F)F)cc2)no1,/,.,.,/,/,/
CC1COC(C)(CC(=O)NN2C(=O)c3ccccc3C2=O)O1 (centres undefined),/,.,.,.,/,/
COc1ccccc1/C=N/n1c(C)nnc1-n1nc(C)cc1C,.,.,.,.,/,/
Cc1ccc(SCCNC(=O)/C=C/c2ccc(Cl)cc2)cc1,19,.,.,.,29,39
Clc1ccc(-c2nc3ccccn3c2CN2CCOCC2)cc1,.,.,.,.,/,/
CC(C)C(OC(=O)CN1C(=O)COc2ccccc21)C(=O)NC1CCCC1 (centres undefined),18,.,.,.,.,.
NNC(=O)Cn1c(SCc2ccccc2)nc2ccccc21,22,.,.,.,.,.
COc1ccc(NC(=S)NN(C)C(=S)Nc2ccc(OC)cc2)cc1,.,.,.,.,/,/
C=C(C)CSc1nc2c(c(=O)[nH]c(=O)n2C)n1CCC(C)C,22,.,.,.,.,.
Cc1ccc(Oc2nc(CN3CCOCC3)nc3sc4c(c23)CCC(C)C4)cc1 (centres undefined),22,.,.,.,29,30
CCN(CC)CC#CCC(C)(c1ccccc1)c1ccccc1,18,.,.,.,.,21
O=C(/C=C/c1cccc2ccccc12)c1ccncc1,20,.,.,.,.,19
Cc1ccccc1-n1nc(-c2cccnc2)cc1C(=O)NN,/,.,.,.,/,/
Cc1cccc(CSCCNC(=O)COc2ccc(Cl)cc2)c1,22,.,.,.,.,17
CCOC(=O)C1CN(S(C)(=O)=O)c2cc(CC(=O)OC)ccc2O1 (centres undefined),/,.,.,.,/,/
CCOC(=O)N1CCC(NC(=O)CSCc2nc(-c3sccc3C)oc2C)CC1,.,.,.,.,/,/
COC(=O)CNc1cccc(C(F)(F)F)c1,/,.,.,.,/,/
COc1cccc(-c2nc(CS(=O)(=O)CC(=O)NCc3ccccc3OC)c(C)o2)c1,22,.,.,.,.,.
SMILES,NPY Y2 blocker,NPY2 pot ag,NPY1 pot ag,NPY Y1 blocker,NPY1 antag ctr,NPY2 antag conf
CCn1c(=O)c([N+](=O)[O-])c(NCC2CCCO2)c2ccccc21 (centres undefined),/,.,.,/,/,/
COc1ccc(NC(=O)CSc2nc3ccccc3c(=O)n2CCCN2CCCCC2)c(OC)c1,24,.,.,.,.,20
O=C(/C=C/c1ccc2c(c1)OCO2)NCCSCc1cccc(Cl)c1,18,.,.,.,.,.
O=S(=O)(c1ccc(F)cc1)N1CCC2(CC1)OCCO2,/,.,.,.,/,/
Cc1nc(-c2ccccc2)sc1C(=O)CSc1ccc(Cl)cc1,20,.,.,.,.,25
N=c1c(C(=O)NCc2ccco2)cc2c(=O)n3ccccc3nc2n1Cc1ccccc1,24,.,.,.,.,.
Cn1c(SCC(=O)NCc2cccs2)nnc1-c1ccc(O)cc1,/,.,.,.,/,/
CCCCCn1cnc2c(sc3nc4c(cc32)CSC(C)(C)C4)c1=O,.,.,.,.,/,/
C=CC[n+]1c(-c2ccc(C)cc2)csc1Nc1c(C)n(C)n(-c2ccccc2)c1=O,/,.,.,.,/,/
CCCCNC(=O)c1onc(CSc2cccc(C)c2)c1C(=O)O,21,.,.,.,.,.
Cc1ccc(N=C2NC(=O)CS2)cc1,.,.,.,.,/,/
C=CCOC(=O)C1C(=O)CC(C)(O)C(C(=O)OCC=C)C1c1ccc(OCC)cc1 (centres undefined),22,.,.,.,.,.
O=C(/C=C/c1ccc2c(c1)OCO2)NCCSCc1ccc(Cl)cc1Cl,19,.,.,.,.,.
Fc1ccc(Cn2nnnc2CN2CCN(C3CCCCC3)CC2)cc1,20,.,.,.,.,.
Cc1nn(-c2ccccc2)c(C)c1/C=N/NC(=O)CSc1nnc(SCc2ccc(Cl)cc2)s1,.,.,.,.,/,/
Cc1cccc(NC(=O)CSc2nc3ccccc3o2)c1,22,.,.,.,.,.
CN(C)CCCn1c(SCC(=O)N2c3ccccc3Sc3ccccc32)nc2ccccc2c1=O,39,.,.,.,43,77
CC(C)CCNC(=O)c1cc(-c2ccco2)nc2ccccc12,33,.,.,.,40,40
COc1ccc(C2Nc3ccccc3C(=O)N2Cc2ccco2)cc1COc1ccccc1F (centres undefined),25,.,.,.,.,.
COCCCn1c(=N)c(C(=O)NCc2ccc3c(c2)OCO3)cc2c(=O)n3ccccc3nc21,20,.,.,.,.,.
CC1CCc2cc(F)ccc2N1C(=O)CSc1nnc2c(n1)[nH]c1ccc(F)cc12 (centres undefined),.,.,.,.,/,/
CC(C)c1nc(CN(C)C(=O)N[C@H](C(=O)N[C@@H](Cc2ccccc2)C[C@H](O)[C@H](Cc2ccccc2)NC(=O)OCc2cncs2)C(C)C)cs1,/,.,.,.,/,/
CN(C)c1nc(OCCNC(=O)COc2ccccc2Cl)nc(N(C)C)n1,.,.,.,.,/,/
O=C(CSc1nnc(SCc2ccccc2)s1)N/N=C/c1c(Cl)cccc1Cl,26,.,.,.,.,.
O=C(C1=C(O)C(=O)N(CCc2ccccc2)C1c1cccnc1)c1ccco1 (centres undefined),.,.,.,.,/,/
SMILES,NPY Y2 blocker,NPY2 pot ag,NPY1 pot ag,NPY Y1 blocker,NPY1 antag ctr,NPY2 antag conf
Cc1cccc(N2CCN(CC(=O)Nc3ccccc3[N+](=O)[O-])CC2)c1C,38,.,.,.,.,.
Clc1ccc(-c2nnn(Cc3nc4ccccc4s3)n2)cc1,18,.,.,.,.,24
CS(=O)(=O)N(CC(=O)N1CCN(Cc2ccc3c(c2)OCO3)CC1)Cc1ccc(Cl)cc1,23,.,.,.,.,.
CCOc1ccc(Oc2c(/C=N/NC(C)=O)c(C)nn2-c2ccccc2)cc1,32,.,.,.,.,31
COC(=O)c1sc2nc(C)c([N+](=O)[O-])c(C)c2c1N,.,.,.,.,/,/
Cc1noc(C)c1CSc1nc2ccccc2n1C,.,.,.,.,/,/
O=C(Cc1ccc(Br)cc1)OCC(=O)c1ccc2c(c1)OCCO2,17,.,.,.,.,.
